Screening results from PubChem BioAssay.
CHT allo act – human CHT allosteric activation; 0.49% of 310,000 active; AID 488977; CHT-expressing cells, membrane potential dye, choline EC20; stronger effect = higher value; LV-AA mutant CHT in HEK293 cells; Q9GZV3; B-score at 10 µM;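 active = initial fluorescence not abnormally high and integrated response B-score, plate-corrected, over 3 SD above library mean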
CHT inh – inhibits the human high affinity choline transporter; Q9GZV3; CHT-expressing cells, membrane potential dye, choline response; stronger effect = lower value; B-score at 10 µM; 0.86% of 310,000 active;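 active = B-score over 3 SD under the library average, and starting fluorescence ratio not unusually high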;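 also: choline stimulus applied at its EC90 after an EC20 pre-addition; B-score computed on integrated fluorescence ratio after choline addition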
NR2E3 ag-1 – activates human NR2E3 receptor; CHO-S Gal4-NCOR/VP16-NR2E3 two-hybrid, luciferase; Q9Y5X4; inhibition of corepressor binding, % at 3.98 µM; 0.35% of 360,000 active; AID 602229;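 active = inhibition above the mean of all tested compounds plus 3 SD, cut at about 70% in these data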;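 also: 0% = DMSO with NR2E3 transfected cells and 100% = cells lacking NR2E3 construct; higher means lower luciferase signal from less NR2E3 corepressor binding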
NR2E3 ag-2 – NR2E3 (human) agonism; GST-NR2E3/biotin-RetCOR TR-FRET, 1536-well; AID 2300; 0.12% of 320,000 active; inhibition of corepressor binding, % at 4.78 µM; Q9Y5X4;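 active = percent inhibition above the cutoff of mean plus 3 SD of all tested compounds, set per screening campaign, cut at about 20% in these data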;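 also: 0% = DMSO wells and 100% = biotin wells as full block of FRET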
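System: GST-tagged NR2E3 plus biotinylated RetCOR corepressor; Buffer or medium: pH 7.5 Tris-based buffer; Probe or stimulus: RetCOR corepressor, biotinylated, 7 nM; Doses: compound at 4.8 µM, single dose; Schedule: 5 h incubation at 4 °C; Technique: time-resolved FRET; Evaluation: percent inhibition of TR-FRET ratio; Replication: one well per compound, singlicate testing.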
GalR3 antag – blocks the human galanin receptor 3; AID 651719; 0.44% of 360,000 active; inhibition, % at 3 µM; HEK293 GalR3-CNG cAMP membrane potential fluorescence; galR3 body fused to GalR1 C-terminus; O60755;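 active = inhibition above the screen-wide average plus 3 SD, cut at about 13% in these data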;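 also: forskolin and galanin both at EC90 stimulate the cells; cAMP rise reported by CNG channel membrane potential dye signal; 0% = forskolin plus galanin with DMSO and 100% = forskolin alone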
Target sequence (O60755 1-299 limits assumed): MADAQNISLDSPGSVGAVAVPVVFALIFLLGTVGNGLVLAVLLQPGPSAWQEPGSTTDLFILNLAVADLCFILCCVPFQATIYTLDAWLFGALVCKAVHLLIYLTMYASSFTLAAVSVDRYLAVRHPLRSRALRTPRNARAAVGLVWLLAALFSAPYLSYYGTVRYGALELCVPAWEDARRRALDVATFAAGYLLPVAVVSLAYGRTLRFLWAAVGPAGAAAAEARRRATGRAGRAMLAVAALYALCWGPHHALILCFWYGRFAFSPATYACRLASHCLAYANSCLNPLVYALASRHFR
COUP-TFII inh – NR2F2 (human) inhibition, primary screen | inhibition, % at 8.6 µM | 0.7% of 370,000 active | AID 686940 | P24468 | HEK293T NGFI-A luciferase reporter, luminescence;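 active = inhibition above a per-plate cutoff, mean inhibition of test wells between control levels plus 3 SD, cut at about 38% in these data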;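 also: cells cotransfected with COUP-TFII expression vector driving the NGFI-A reporter; 0% = median of COUP-TF2 test wells and 100% = reporter-only cells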
Target sequence (P24468 whole entry, looked up): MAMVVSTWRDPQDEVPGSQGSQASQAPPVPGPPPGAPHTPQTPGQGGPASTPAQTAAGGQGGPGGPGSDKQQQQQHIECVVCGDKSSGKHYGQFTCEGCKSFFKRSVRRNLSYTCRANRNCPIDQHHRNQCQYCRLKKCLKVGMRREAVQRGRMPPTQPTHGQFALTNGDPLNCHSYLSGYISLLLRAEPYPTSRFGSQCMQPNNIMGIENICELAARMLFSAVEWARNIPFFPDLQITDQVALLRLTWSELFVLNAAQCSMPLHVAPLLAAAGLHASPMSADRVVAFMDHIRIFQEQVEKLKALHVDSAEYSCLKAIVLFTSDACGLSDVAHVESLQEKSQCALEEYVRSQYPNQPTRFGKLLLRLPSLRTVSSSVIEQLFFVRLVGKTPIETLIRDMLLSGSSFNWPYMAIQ
CHT act confirm – confirmation of human choline transporter (CHT) activators; activation, % at 10 µM; CHT-expressing cells, membrane potential dye fluorescence (FDSS); % of choline EC20–EC90 response window; HEK293 expressing CHT LV-AA mutant; choline added at its EC20; shares compounds with CHT allo act; 91% of 2,500 active; AID 504833;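 active = primary screen active, with duplicate mean activation above negative control mean plus 3 SD, cut at about 11% in these data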
HEK293 MP dye – counter-screen for CHT activators: effect in parental HEK293 cells; membrane potential dye fluorescence (FDSS); measured after EC20 choline addition; ratio readout change at 10 µM, hits read low; shares compounds with CHT allo act; 62% of 2,500 active; AID 623908;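 active = duplicate-averaged ratio beyond 3 SD from buffer wells, up or down, though filed actives are nearly all decreases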
GalR3 conf – GalR3 (human) antagonism, confirmation; shares compounds with GalR3 antag; HEK293 GalR3 CNG cAMP biosensor, membrane potential fluorescence; galR3 fused to GalR1 carboxy tail; challenged with forskolin and galanin at EC90; inhibition, % at 3 µM; 59% of 1,600 active; AID 652245;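 active = inhibition above the primary screen's cutoff, the mean inhibition of all screened compounds plus 3 SD, cut at about 13% in these data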;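 also: 0% = forskolin plus galanin and 100% = forskolin alone with DMSO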
CNG parental – counter-screen for GalR3 antagonists: nonspecific agonists in parental HEK-CNG cells; shares compounds with GalR3 antag; HEK293-CNG parental cells, cAMP membrane potential fluorescence; normalised: DMSO wells 0%, forskolin wells 100%; activation, % at 3 µM; 10% of 1,600 active; AID 652268; in the data active = activation above about 1.3%
VP16 Luc counter – VP16 inhibition counter-screen for COUP-TFII; shares compounds with COUP-TFII inh; HEK293 Gal4-VP16 luciferase reporter, luminescence; inhibition, % at 8.5 µM; 25% of 2,500 active; in the data active = inhibition above about 13%
NR2F2 inh conf – COUP-TFII (NR2F2) inhibition, confirmation assay; HEK293 NGFI-A luciferase reporter, luminescence; shares compounds with COUP-TFII inh; AID 687008; inhibition, % at 8.5 µM; 45% of 2,500 active;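 active = mean inhibition over three repeats above a set limit taken from the earlier primary screen, cut at about 38% in these data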;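 also: 100% = cells given the luciferase reporter alone without the COUP-TF2 vector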
* marks the source's active call; other numbers are inactive results. A selection: hits, their analogues and other compounds. The true share with any hit is near 2.3%.

How did COc1ccc(-n2c(-c3ccc(Cl)cc3)c[n+]3c2CCc2ccccc2-3)cc1 do in these assays?
CHT allo act: 8.21*; CHT inh: inactive; NR2E3 ag-1: -2.0; NR2E3 ag-2: 3.3; GalR3 antag: 62.1*; COUP-TFII inh: 50.6*; CHT act confirm: 86.0*; HEK293 MP dye: -29.1*; GalR3 conf: 56.8*; CNG parental: 1.0; VP16 Luc counter: 18.4*; NR2F2 inh conf: 44.1*

How did CC(C)(C)NC(=O)C(c1cccnc1)N(C(=O)c1cnc[nH]1)c1ccc(C(C)(C)C)cc1 (stereo not given) do in these assays?
COUP-TFII inh: 17.5

What do the screens show for `O=C(NC1CCCCN(Cc2cccc(C(F)(F)F)c2)C1=O)C1C2CC3CC(C2)CC1C3` (stereo not given)?
COUP-TFII inh: 17.4

What do the screens show for `CCCCCCCC[n+]1cccc2c3ccccc3ccc21`?
CHT allo act: 6.77*; CHT inh: inactive; NR2E3 ag-1: 9.5; NR2E3 ag-2: 0.6; GalR3 antag: 64.9*; COUP-TFII inh: 79.9*; CHT act confirm: 19.3*; HEK293 MP dye: -25.9*; GalR3 conf: 54.1*; CNG parental: 3.1*; VP16 Luc counter: 13.6*; NR2F2 inh conf: 77.3*

What do the screens show for `C[n+]1c2n(c3ccccc31)N=C(c1cc(C(C)(C)C)c(O)c(C(C)(C)C)c1)CS2`?
CHT allo act: 39.5*; CHT inh: inactive; NR2E3 ag-1: -4.4; NR2E3 ag-2: 3.3; GalR3 antag: 19.3*; COUP-TFII inh: 80.7*; CHT act confirm: 66.2*; HEK293 MP dye: -36*; GalR3 conf: 29.7*; CNG parental: 17.2*; VP16 Luc counter: 28.5*; NR2F2 inh conf: 86.8*

What do the screens show for `Cc1c(C(=O)Nc2ccncc2)sc2nc(-c3ccccc3)cn12`?
CHT allo act: inactive; CHT inh: inactive; NR2E3 ag-1: 19.7; NR2E3 ag-2: -4.5; COUP-TFII inh: 51.7*; CHT act confirm: 30.4*; HEK293 MP dye: -32.4*; VP16 Luc counter: -41.0; NR2F2 inh conf: 11.5

How did Cc1cccc2cc(-c3ccccc3)c(-c3ccccc3)c[n+]12 do in these assays?
CHT allo act: inactive; CHT inh: inactive; NR2E3 ag-1: -22.7; NR2E3 ag-2: 3.2; GalR3 antag: 2.4; COUP-TFII inh: 63.8*; CHT act confirm: 55.6*; HEK293 MP dye: -53.4*; VP16 Luc counter: 1.5; NR2F2 inh conf: 44.0*

How did CCOC(=O)CNC(=O)CSc1nc2ccccc2c(=O)n1-c1ccc(Cl)cc1 do in these assays?
COUP-TFII inh: 0.2

How did CCCN(CCC)C1=CC(=[N+]2CCCC2)CC(C)(C)C1 do in these assays?
CHT allo act: 12*; CHT inh: inactive; NR2E3 ag-1: 7.5; NR2E3 ag-2: -3.6; GalR3 antag: 24.2*; COUP-TFII inh: 52.6*; CHT act confirm: 35.1*; HEK293 MP dye: inactive; VP16 Luc counter: 10.7; NR2F2 inh conf: 42.9*

Results for COc1ccc(CNC(=O)C2=CC(c3ccc(OC)c(OC)c3)=NS(=O)(=O)N2C)cc1 ?
CHT allo act: inactive; CHT inh: inactive; NR2E3 ag-1: -30.8; NR2E3 ag-2: -1.6; COUP-TFII inh: -1.5

Results for C=CC[n+]1c(-c2ccc(Cl)cc2Cl)csc1Nc1c(C)n(C)n(-c2ccccc2)c1=O ?
CHT allo act: 8.4*; CHT inh: inactive; NR2E3 ag-1: 43.2; NR2E3 ag-2: -0.5; GalR3 antag: -4.7; COUP-TFII inh: 45.7*; CHT act confirm: 5.0; HEK293 MP dye: inactive; VP16 Luc counter: 4.2; NR2F2 inh conf: 40.5*

How did CCCCCCn1c2c(c(=N)c3c1CCC3)CCC2 do in these assays?
CHT allo act: 8.16*; CHT inh: inactive; NR2E3 ag-1: 10.8; NR2E3 ag-2: 0.0; GalR3 antag: 35.0*; COUP-TFII inh: 78.3*; CHT act confirm: 72.1*; HEK293 MP dye: -43.8*; GalR3 conf: 21.2*; CNG parental: 0.3; VP16 Luc counter: 12.9; NR2F2 inh conf: 69.9*

What do the screens show for `Cc1nc(N)nc(C)c1Cc1ccccc1`?
CHT allo act: inactive; CHT inh: inactive; NR2E3 ag-1: 2.1; NR2E3 ag-2: -0.2; GalR3 antag: -0.7; COUP-TFII inh: 3.9

What do the screens show for `CCn1c(=O)n(CC(=O)N2CCN(C(C)=O)CC2)c(=O)c2ccccc21`?
COUP-TFII inh: -5.8

What do the screens show for `O=C1CCC[C@H]2Cc3nc4cccc(Cl)c4cc3C[C@]23CCCN13`?
COUP-TFII inh: 19.0

How did C=CCN1C(=O)[C@@H](CC(=O)NCCc2ccccc2OC)[C@]2(C(=O)OC)CCCCC=C12 do in these assays?
COUP-TFII inh: 0.7

What do the screens show for `Cc1ccc(Oc2ccccc2NC(=O)CSCC(=O)Nc2cc(C)on2)cc1`?
CHT allo act: inactive; CHT inh: inactive; NR2E3 ag-1: -6.3; NR2E3 ag-2: 0.1; GalR3 antag: 84.3*; COUP-TFII inh: 62.2*; CHT act confirm: 0.1; HEK293 MP dye: inactive; GalR3 conf: 68.3*; CNG parental: 0.2; VP16 Luc counter: 3.7; NR2F2 inh conf: 48.7*

What do the screens show for `O=C1CCC(CNc2ccccc2)N1c1ccccc1` (stereo not given)?
COUP-TFII inh: -23.4

How did CCN(CC)S(=O)(=O)c1ccc(NC(=O)c2ccccc2N(C)S(C)(=O)=O)cc1 do in these assays?
CHT allo act: inactive; CHT inh: inactive; NR2E3 ag-1: 2.9; NR2E3 ag-2: -2.6; GalR3 antag: -3.0; COUP-TFII inh: -0.7
